Source: PubChem BioAssay
SENP8 block-1: blocks the human protease SENP8. purified SENP8, Z-RLRGG-aminoluciferin cleavage, luminescence. inhibition, % at 10 µM. actives 1.2% (n = 330,000). AID 2540; in the data active = inhibition above about 50%
SENP7 block: SENP7 protease inhibition; Q9BQF6; recombinant SENP7, Z-RLRGG-aminoluciferin luminescence, 40 min; inhibition, % at 5 µM; actives 1.5% (n = 330,000);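 active = inhibition above about 50% at the single test dose, limit read from the data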;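 note: plate controls were DMSO with enzyme for no effect and no enzyme buffer wells for full effect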
Target sequence (Q9BQF6 706-1050 limits assumed): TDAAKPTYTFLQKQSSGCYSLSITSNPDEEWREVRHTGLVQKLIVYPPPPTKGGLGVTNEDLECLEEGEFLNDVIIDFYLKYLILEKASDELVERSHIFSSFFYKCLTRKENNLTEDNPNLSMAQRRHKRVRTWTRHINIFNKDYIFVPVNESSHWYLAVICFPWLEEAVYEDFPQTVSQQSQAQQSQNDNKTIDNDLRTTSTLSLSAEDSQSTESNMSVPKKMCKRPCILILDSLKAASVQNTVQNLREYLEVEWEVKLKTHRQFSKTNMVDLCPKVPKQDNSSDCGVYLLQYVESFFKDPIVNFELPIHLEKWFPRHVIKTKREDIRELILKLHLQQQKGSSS
SENP1 inh: inhibitors of human SENP1 SUMO protease catalytic domain. Q9P0U3. recombinant SENP1 catalytic domain, CyPet-SUMO1-YPet FRET cleavage. inhibition, % at 10 µM. actives 0.21% (n = 360,000);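 active = inhibition at least 30% at 10 µM, raw YFP signal under a set limit, fluorescence ratio 0.5 to 1.5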;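 note: 0% = enzyme with DMSO and 100% = no enzyme wells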
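Test system: recombinant human SENP1 catalytic domain, His6-tagged / Medium: pH 8 Tris buffer with EDTA, NaCl, BME, BSA, NP40, catalase / Also added: SUMO1 FRET substrate flanked by Cypet and Ypet, 25 nM / Times: 50 min reaction at room temperature / Signal: FRET, CFP and YFP emission / Control set: no-enzyme low control and enzyme-plus-DMSO high control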
Platelet DG rel: platelet dense granule release activity | AID 1663 | inhibition, %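 (compounds screened at 7.5 µM in platelet-rich plasma)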 | human platelet-rich plasma, SFLLRN dense granule ATP release, luminescence | actives 0.22% (n = 300,000);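 active = mean replicate score, as percent of positive control, at or above 50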
SENP8 block-2: blocks human SENP8 cleavage of Nedd8 substrate | inhibition, % at 20 µM | Q96LD8 | recombinant SENP8, Nedd8 substrate fluorescence | actives 0.64% (n = 360,000); in the data active = inhibition mostly above about 40%, no sharp cut-off; inactive = mostly below about 27%
SENP6 inh: SENP6 protease inhibition. Q9GZR1. Recombinant SENP6 catalytic domain, aminoluciferin luminescence. inhibition, % at 10 µM. actives 1.8% (n = 330,000). AID 2599;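 active = inhibition above about 50% at the single tested dose, limit read from the data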;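 note: plate controls were DMSO wells with enzyme for no effect and DMSO wells lacking enzyme for full effect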
SENP1 conf: SENP1 (human) inhibition, single concentration confirmation | shares compounds with SENP1 inh | recombinant SENP1, CyPet-SUMO1-YPet FRET cleavage | inhibition, % at 10 µM | actives 34% (n = 520); in the data active = inhibition mostly above about 35%, no sharp cut-off; inactive = mostly below about 32%;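 note: 0% = enzyme with DMSO and 100% = no enzyme control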
SENP1 kin conf: SENP1 (human) inhibition, kinetic confirmation; shares compounds with SENP1 inh; recombinant SENP1, CyPet-SUMO1-YPet FRET kinetic cleavage; inhibition, % at 10 µM; actives 26% (n = 520); in the data active = inhibition mostly above about 32%, no sharp cut-off; inactive = mostly below about 29%;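 note: 0% = DMSO with enzyme and 100% = no enzyme substrate only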
Active calls of the source: *; · = no result shown. Most compounds without a hit are left out; they make up all but 2.6% or so of the library.

SMILES	SENP8 block-1	SENP7 block	SENP1 inh	Platelet DG rel	SENP8 block-2	SENP6 inh	SENP1 conf	SENP1 kin conf
O=C1NC(=O)C(Sc2ccccc2[N+](=O)[O-])C(=O)N1	4	4	32*	-6	40	9	14	16
Cc1nn(Cc2ccccc2)c(C)c1C(=O)OCC(=O)Nc1ccccc1SCC#N	-1	8	48*	5	4	0	5	4
COc1cccc(C(c2nnnn2Cc2ccccc2)N2CCC3(CC2)C(=O)NCN3c2ccccc2)c1OC (stereo unspecified)	·	·	-1	·	15	·	·	·
CN1C(=O)C(=Cc2ccc(N3CCOCC3)o2)C(=O)N(C)C1=S	3	8	66*	-8	38	8	4	3
COc1ccc(-n2c(=O)[nH]c3ccccc3c2=O)c(OC)c1	-5	-2	-2	3	12	-10	·	·
CCCCCn1c(N)c(C(=O)NCCN2CCOCC2)c2nc3ccccc3nc21	9	3	-19	5	-490	11	·	·
